Assay outcomes deposited in PubChem by Broad Institute.
CAL PDZ FP-1 – CAL PDZ peptide-binding inhibitors, primary screen, biochemical, fluorescence polarization, Cer-tagged CAL PDZ, HTS. purified CAL PDZ, TMR-peptide fluorescence polarization, 1 h. 330,000 compounds, 0.02% hits. Golgi-associated PDZ and coiled-coil motif-containing protein (Homo sapiens), Q9HD26. inhibition, % at 20 µM;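 active = highest replicate inhibition of at least 40%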;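 also: plate controls were DMSO neutral control wells for no effect and unlabeled competitor peptide control wells for full effect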
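material = purified tagged CAL PDZ domain construct (CerCALP) | compound dosing = 20 µM, one dose | times = 1 h at RT | measured by = fluorescence polarization from S- and P-plane intensities, G-factor corrected | read-out = inhibition from polarization loss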
SR-BI DiI-HDL act – activators of SR-BI mediated DiI-HDL uptake, primary screen, ldlA[mSR-BI] CHO cells, DiI fluorescence; 3 h; 100 = double the neutral-control signal; activation, % at 12.5 µM; 320,000 compounds, 0.096% hits; AID 504775, 2011;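 active = mean replicate activation of at least 60% and every replicate at or above 60%; inconclusive = mean or all-replicate condition met, but not both; inactive = mean below 60% and not all replicates reaching 60%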;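 also: 0% = median plate neutral-control signal and 100% = twice that signal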
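material = CHO ldlA[mSR-BI] cells | medium = Ham's F12 with 0.5% BSA, HEPES 25 mM, pH 7.4 | reagent = fluorescent DiI-HDL, 10 µg/mL final | compound dosing = single-point compound dose | incubation = 3 h, 37 °C | measured by = bottom-read fluorescence, 550/595 nm | measure = HDL uptake via cellular fluorescence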
CAL PDZ FP-2 – untagged CAL PDZ binding inhibitors, primary screen, biochemical, fluorescence polarization, HTS. purified CAL PDZ, TMR-peptide fluorescence polarization, 1 h. inhibition, % at 24.9 µM. 300,000 compounds, 0.92% hits. AID 602252, 2012;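 active = mean inhibition of at least 30% with at least half of replicates also reaching 30%; inconclusive = no clear call, values can overlap the other calls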;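 also: 0% = DMSO neutral control and 100% = excess unlabeled competitor peptide PRC23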
SR-BI HDL uptake – inhibitors of SR-BI mediated HDL lipid uptake, primary screen, ldlA[mSR-BI] cells, fluorescence, single point | inhibition, % at 12.5 µM | ldlA[mSR-BI] CHO cells, DiI-HDL uptake fluorescence, 3 h | Scavenger receptor class B member 1 (Mus musculus), Q61009 | 320,000 compounds, 0.96% hits;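 active = mean replicate inhibition of at least 70% and a set share of replicates each scoring 70 or more; inconclusive = meets just one of the two criteria; inactive = fails both criteria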;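 also: 0% = median of neutral control wells and 100% = median of positive control wells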
dFosB act-1 – activators of delta FosB homodimer, primary screen, biochemical, fluorescence polarization, TAMRA-CDK5 oligo, single point | Protein FosB (Mus musculus), P13346 | purified delta FosB; percent of positive-control signal above neutral wells | activation, % at 25 µM | 340,000 compounds, 0.99% hits;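 active = mean activation above about 17%, with every replicate also reaching it, limit read from the data, passing the limit was not always enough; inconclusive = only one of the two conditions met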
Target sequence (P13346 whole entry, looked up): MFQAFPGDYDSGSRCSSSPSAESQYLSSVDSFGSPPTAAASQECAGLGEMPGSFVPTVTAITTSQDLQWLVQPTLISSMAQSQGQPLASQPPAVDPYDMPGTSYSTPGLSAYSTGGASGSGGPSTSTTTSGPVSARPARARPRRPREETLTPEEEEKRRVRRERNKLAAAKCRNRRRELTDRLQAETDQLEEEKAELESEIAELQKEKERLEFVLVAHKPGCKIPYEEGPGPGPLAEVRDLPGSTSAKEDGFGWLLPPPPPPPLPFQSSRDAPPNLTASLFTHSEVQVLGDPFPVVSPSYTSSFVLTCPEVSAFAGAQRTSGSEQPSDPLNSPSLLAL
dFosB act-2 – activators of mouse delta FosB DNA binding, confirmation, biochemical, fluorescence polarization, TAMRA-CDK5 oligo, cherry-picked samples; shares compounds with dFosB act-1; purified delta FosB; normalised: neutral wells 0, positive control 100; activation, % at 24.9 µM; 2,400 tested, under 10 active; AID 588690, 2011;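 active = highest replicate activation at or above 34% and every replicate reaching that threshold; inconclusive = meets only one of the two criteria; inactive = meets neither criterion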;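 also: higher polarization means more probe DNA bound by delta FosB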
An asterisk follows results filed as active; u = inconclusive; x = not tested or not shown. Compounds with a hit are over-represented: about 2.8% of the library has one in this group of screens.

SMILES	CAL PDZ FP-1	SR-BI DiI-HDL act	CAL PDZ FP-2	SR-BI HDL uptake	dFosB act-1	dFosB act-2
O=[N+]([O-])c1ccccc1N/N=C\c1ccccc1Cl	-2	-3	-3	3	-3	x
CC1CCCC(C)N1C(=O)CN1C(=O)NC2(CCOc3ccccc32)C1=O (stereo not drawn)	-2	6	-4	-6	-10	x
CC1Cc2ccccc2N1C(=O)CSc1nccc(=O)[nH]1 (stereo not drawn)	0	-15	3	15	-1	x
CCCCN(C)C(=O)c1nc2ccccn2c1CN1CCN(C(=O)c2cccs2)CC1	-2	9	-4	-9	-2	x
COc1cc(/C=C/C(=O)OCC(=O)NCC(=O)Nc2cccc(C)c2C)ccc1OC(F)F	-1	x	-2	22	20*	3
O=C(CSc1nnc(NC(=O)C2CC2)s1)Nc1cccc(F)c1	-1	5	0	-5	28*	-1
COc1ccc(-c2cc(C(=O)N(C)Cc3nc4ccccc4c(=O)[nH]3)c3ccccc3n2)cc1OC	-2	-13	x	13	-5	x
CCOc1cc2[nH]c(=O)n(Cc3ccc(C(=O)NCCCN4CCC(C)CC4)cc3)c(=O)c2cc1OCC	-5	-18	-9	18	26*	4
O=C(N/N=C/c1cc(Br)c(O)c(Br)c1O)c1cccnc1	0	3	-8	-3	-1	x
COc1ccc(CNCCC(c2ccc(F)cc2)c2ccc(OC)cc2)cc1 (stereo not drawn)	-4	-2	-2	2	21*	4
CC(=O)N1CCN(c2ccc(NC(=O)c3ccc(Cl)cc3)cc2)CC1	-4	-17	2	17	-1	x
Cn1c(=O)[nH]c(=O)c2c1nc(N1CCCCC1)n2CCSc1ncccn1	1	7	-5	-7	6	x
COc1ccc(N(CC(=O)NC2CCS(=O)(=O)C2)S(=O)(=O)c2ccc(Cl)c(Cl)c2)cc1 (stereo not drawn)	-1	23	-20	-23	43*	2
COc1cc(C(=O)N(C)CC2CCN(CCc3cccc(C(F)(F)F)c3)CC2)ccc1C	-18	-9	-6	9	-6	x
CN(C(=O)c1cccc(NC(=O)Cc2ccc([N+](=O)[O-])cc2)c1)C1CCCC1	1	-33	-1	33	-1	x
N#Cc1ccc(-c2ccc(OCC(=O)NCC(=O)Nc3ccc(F)c(F)c3F)cc2)cc1	0	-20	1	20	42*	7
Cc1ccc(NC(=O)CN(C)C(=O)c2ccccc2Sc2ccccc2C#N)cc1	-2	-6	-2	6	-11	x
O=C(COC(=O)c1cc(=O)[nH]c2ccccc12)Nc1nc(-c2ccccc2)cs1	-1	x	1	x	55*	4
CC(/C=N/NC(=O)c1ccc(Cn2cc([N+](=O)[O-])cn2)o1)=C\c1ccccc1	-4	-39	-5	39	28*	4
CCOc1ccc(S(=O)(=O)Nc2nc3ccccc3nc2-n2ccc(=NC(=O)c3cccs3)cc2)cc1	-2	-18	-5	18	40*	6
COC(=O)c1ccc2c(=O)n(Cc3ccco3)c(SCC(=O)Nc3cc(C)on3)nc2c1	-2	21	-1	-21	25*	0
N#Cc1ccc(-c2cccnc2)nc1SCc1ccc(Cl)cc1Cl	-2	-36	-1	36	108*	3
Cc1occc1C(=O)N/N=C/c1c[nH]c2ccccc12	-2	17	0	-17	-3	x
COc1cccc(-c2nnc(NC(=O)c3cccs3)s2)c1	-2	-10	x	10	34*	1
O=C(CN1CCN(S(=O)(=O)c2ccc(F)c(F)c2)CC1)Nc1ccccc1C(=O)NC1CC1	0	5	x	-5	0	x
SMILES	CAL PDZ FP-1	SR-BI DiI-HDL act	CAL PDZ FP-2	SR-BI HDL uptake	dFosB act-1	dFosB act-2
Cc1nn(-c2ccc(Cl)cc2)c(=O)c2c(C)noc12	-1	4	x	-4	4	x
Cc1ccc(-c2nnc(SCC(=O)Nc3sc(C)c(C)c3C#N)n2C)cc1	0	3	x	-3	100*	2
CCOCCCn1c(=S)[nH]c2cc(C(=O)N3CCN(C4CCCCC4)CC3)ccc2c1=O	-2	7	-3	-7	-10	x
CCOC(=O)c1sc(NC(=O)CSc2nc3c(cc2C#N)CCCCCC3)c(C#N)c1C	-1	-75	-4	75*	19*	4
COc1cc(NC(=O)CSc2nc(C3CC3)nc3ccccc23)cc(OC)c1	-1	x	-1	x	88*	4
Cc1cccc(C)c1NC(=O)Cn1nc(-c2ccccc2)nc1-c1ccccc1	-2	10	2	-10	45*	1
CCC(CO)Oc1cc(NC(=O)c2ccc([N+](=O)[O-])cc2)c2ncn(C(C)C)c2c1 (stereo not drawn)	2	-45	-5	45	5	x
O=C(O/N=C1/CCCc2occc21)c1ccc(Cl)cc1Cl	-1	-11	x	11	0	x
O=C(Cn1nc(C(=O)O)c2ccccc2c1=O)Nc1cccc(S(=O)(=O)N2CCOCC2)c1	-1	28	x	-28	-19	x
CCOC(=O)Nc1cccc(OCC(=O)Nc2ccc3c(c2)CCC3)c1	2	-43	-2	43	23*	-1
CCCn1c(C(C)Nc2nc(C)cs2)nc2cc(Cl)c(Cl)cc21 (stereo not drawn)	0	-39	-6	39	2	x
CC(C)c1ccc2[nH]c3nc(SCC(=O)NC4CC4)nnc3c2c1	-3	x	x	x	30*	0
Cc1ccc2c(c1)c(N=Nc1ccc([N+](=O)[O-])cc1)c(O)n2C	0	-17	-2	17	2	x
Cc1ccc2sc(N(CCCN(C)C)C(=O)c3ccc(S(=O)(=O)N(C)C)cc3)nc2c1C	-2	15	5	-15	-9	x
CC1CCCCC1NC(=O)CCCn1c(=S)[nH]c2ccccc2c1=O (stereo not drawn)	-1	-10	7	10	3	x
Cc1cccc(NC(=O)NNC(=O)COc2ccc(Cl)cc2)c1	-3	40	0	-40	35*	2
COc1ccc(Cl)cc1NC(=O)c1ccco1	-2	-5	-2	5	-5	x
CCC(=O)Nc1ccc(Cl)c(NC(=O)c2ccccc2OC)c1	-3	-6	-2	6	-8	x
